Most compounds without a hit are left out; they make up all but 2.9% or so of the library.
HSP90 inh – inhibitors of HSP90 luciferase refolding in rabbit reticulocyte lysate. luciferase refolding luminescence, 3 h. inhibition, % at 5.6 µM. 0.91% of 290,000 active. AID 1789;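 active = inhibition above the screen-wide mean plus 3 SD, computed separately per campaign, cut at about 16% in these data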;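 note: inhibitors lower the luminescence because luciferase stays unfolded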
SENP8 block-1 – SENP8 (human) protease inhibition. recombinant SENP8, Nedd8 substrate fluorescence. inhibition, % at 20 µM. 0.64% of 360,000 active. AID 602440; in the data active = inhibition mostly above about 40%, no sharp cut-off; inactive = mostly below about 27%
SENP1 FRET inh – inhibitors of human SENP1 SUMO protease catalytic domain; Q9P0U3; recombinant SENP1 catalytic domain, CyPet-SUMO1-YPet FRET cleavage; inhibition, % at 10 µM; 0.21% of 360,000 active; AID 624204;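 active = inhibition at least 30% at 10 µM, raw YFP signal under a set limit, fluorescence ratio 0.5 to 1.5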
Target sequence (Q9P0U3 419-644 limits assumed): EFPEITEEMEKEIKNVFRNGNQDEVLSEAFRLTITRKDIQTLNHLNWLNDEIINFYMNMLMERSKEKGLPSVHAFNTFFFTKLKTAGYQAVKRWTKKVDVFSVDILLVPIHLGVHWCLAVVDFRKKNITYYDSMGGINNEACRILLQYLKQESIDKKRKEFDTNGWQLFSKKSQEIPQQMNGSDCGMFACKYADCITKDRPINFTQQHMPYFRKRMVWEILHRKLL
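Test system: recombinant human SENP1 catalytic domain, His6-tagged / Medium: pH 8 Tris buffer with EDTA, NaCl, BME, BSA, NP40, catalase / Also added: SUMO1 FRET substrate flanked by Cypet and Ypet, 25 nM / Times: 50 min reaction at room temperature / Signal: FRET, CFP and YFP emission / Control set: no-enzyme low control and enzyme-plus-DMSO high control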
SENP6 block – inhibitors of human SENP6 protease; Q9GZR1; AID 2599; 1.8% of 330,000 active; Recombinant SENP6 catalytic domain, aminoluciferin luminescence; inhibition, % at 10 µM;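 active = inhibition above about 50% at the single tested dose, limit read from the data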
Target sequence (Q9GZR1 628-1112 limits assumed): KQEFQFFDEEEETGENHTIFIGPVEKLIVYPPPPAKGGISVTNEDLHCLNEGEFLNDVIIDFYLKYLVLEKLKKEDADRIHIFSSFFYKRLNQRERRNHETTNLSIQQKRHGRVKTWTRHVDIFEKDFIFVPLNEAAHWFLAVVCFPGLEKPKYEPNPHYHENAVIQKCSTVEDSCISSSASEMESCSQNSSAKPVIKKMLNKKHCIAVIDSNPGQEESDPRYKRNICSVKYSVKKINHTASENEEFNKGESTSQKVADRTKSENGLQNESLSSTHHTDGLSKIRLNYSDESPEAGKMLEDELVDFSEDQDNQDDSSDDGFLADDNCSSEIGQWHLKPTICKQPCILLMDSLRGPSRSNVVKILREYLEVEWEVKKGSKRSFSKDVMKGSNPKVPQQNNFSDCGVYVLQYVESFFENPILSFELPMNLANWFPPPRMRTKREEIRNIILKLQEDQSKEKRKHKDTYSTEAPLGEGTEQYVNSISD
SENP7 inh – SENP7 protease inhibition. Q9BQF6. recombinant SENP7, Z-RLRGG-aminoluciferin luminescence, 40 min. inhibition, % at 5 µM. 1.5% of 330,000 active;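 active = inhibition above about 50% at the single test dose, limit read from the data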
SENP8 block-2 – inhibitors of human SENP8 protease; Q96LD8; purified SENP8, Z-RLRGG-aminoluciferin cleavage, luminescence; inhibition, % at 10 µM; 1.2% of 330,000 active; in the data active = inhibition above about 50%
SENP8 confirm – confirmation of human SENP8 protease inhibitors. shares compounds with SENP7 inh. Recombinant SENP8, Z-RLRGG-aminoluciferin luminescence, 60 min. inhibition, % at 12.5 µM. 40% of 6,200 active;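 active = mean inhibition across replicates above about 50%, limit read from the data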
SENP6 confirm – human SENP6 inhibition, confirmed | shares compounds with SENP7 inh | 58% of 6,200 active | AID 488915 | inhibition, % at 12.5 µM | recombinant SENP6, Z-RLRGG-aminoluciferin luminescence
SENP7 conf – human SENP7 inhibition, confirmed; inhibition, % at 12.5 µM; 69% of 6,200 active; shares compounds with SENP7 inh; recombinant SENP7, Z-RLRGG-aminoluciferin luminescence, 40 min; AID 488917
Casp3 SENP sel – selectivity test for SENP inhibitors: human caspase-3 inhibition | purified caspase-3, Z-DEVD-aminoluciferin luminescence, 60 min | AID 488918 | inhibition, % at 12.5 µM | shares compounds with SENP7 inh | 60% of 6,200 active;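 active = mean inhibition above about 50%, limit read from the data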
SENP luc ctr – luminescence interference (SENP counter-screen). shares compounds with SENP7 inh. Pre-incubated SENP8/Z-RLRGG-aminoluciferin, luciferase luminescence interference. inhibition, % at 12.5 µM. 39% of 6,200 active;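 active = mean inhibition above about 50% when retested at one dose, limit read from the data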
Each line names hits and unclear results; the compound was inactive in the other large screens (follow-up assays come after a bar, where shown).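 Rule for the calls, unless noted: active = mean inhibition above about 50% in the one-dose retest (limit read from the data); inactive = the rest.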

c1cc2c3c(cccc3c1)C(N1CCN(C3=Nc4cccc5cccc3c45)CC1)=N2	none (no result: SENP8 block-1, SENP1 FRET inh, SENP6 block, SENP7 inh, SENP8 block-2)
CC(=O)Nc1ncc(N=Nc2cccc(C(F)(F)F)c2)s1	none
CC(C)CNC(=S)NNC(=O)c1csc2c1CCCC2	SENP7 inh 50.0 | SENP8 confirm inactive | SENP6 confirm inactive | SENP7 conf inactive | Casp3 SENP sel inactive | SENP luc ctr inactive
Cc1cccc(-n2ncc3c(N(C)C4CCCCC4)ncnc32)c1	SENP6 block 67, SENP7 inh 60, SENP8 block-2 68 (no result: HSP90 inh) | SENP8 confirm inactive | SENP6 confirm inactive | SENP7 conf inactive | Casp3 SENP sel inactive | SENP luc ctr inactive
O=C(Nc1ccccc1)C(=O)Nc1ccc2c(c1)N(C(=O)C1CC1)CCC2	SENP6 block 98, SENP7 inh 99, SENP8 block-2 96 (no result: HSP90 inh) | SENP8 confirm 56 | SENP6 confirm 100 | SENP7 conf 103 | Casp3 SENP sel 98 | SENP luc ctr inactive
COc1ccc(NC(=O)/C(=C/c2ccc3c(c2)OCO3)NC(C)=O)cc1	none
O=C(Nc1nnc(SCC(=O)N2CCCCC2)s1)c1ccccc1F	SENP6 block 99.2 | SENP8 confirm inactive | SENP6 confirm inactive | SENP7 conf inactive | Casp3 SENP sel inactive | SENP luc ctr inactive
Cc1[nH][nH]c(=O)c1N=Nc1ccc(Br)c(Cl)c1	SENP6 block 94.0, SENP7 inh 71.4, SENP8 block-2 86.4 (no result: HSP90 inh) | SENP8 confirm inactive | SENP6 confirm inactive | SENP7 conf inactive | Casp3 SENP sel inactive | SENP luc ctr inactive
CCCCN1CC[C@@H]2C=CC[C@H](C(=O)OC)[C@@H]2C1=O	none (no result: HSP90 inh, SENP6 block, SENP8 block-2)
Cc1c(NC(=O)c2cccc(NC(=O)Cc3ccc(F)cc3)c2)c(=O)n(-c2ccccc2)n1C	none (no result: HSP90 inh)
COc1cc(/C=N/NC(=O)C2=NNC(=O)C2C)ccc1O (stereo not drawn)	none
CCOc1cc(C2NN=C(c3ccccc3)S2)ccc1OCc1ccc(F)cc1 (stereo not drawn)	SENP6 block 82.9, SENP8 block-2 50.2 | SENP8 confirm inactive | SENP6 confirm 71.5 | SENP7 conf 93.6 | Casp3 SENP sel 75.4 | SENP luc ctr 70.2
CC1CCCCC1NC(=O)COC(=O)COc1ccccc1F (stereo not drawn)	none (no result: HSP90 inh)
CC1=NN(C(N)=S)C(=O)C1N=Nc1ccc(Cl)cc1 (stereo not drawn)	SENP6 block 89, SENP7 inh 77, SENP8 block-2 86 | SENP8 confirm inactive | SENP6 confirm 72 | SENP7 conf inactive | Casp3 SENP sel inactive | SENP luc ctr inactive
CC(C)(C)c1ccc(/C=C/C(=O)Nc2cccnc2)cc1	SENP6 block 85, SENP7 inh 83, SENP8 block-2 76 | SENP8 confirm inactive | SENP6 confirm 80 | SENP7 conf 95 | Casp3 SENP sel 59 | SENP luc ctr 55
CC(C)C1COC(c2cccc3ccccc23)=N1 (stereo not drawn)	SENP6 block 96, SENP7 inh 92, SENP8 block-2 89 | SENP8 confirm 60 | SENP6 confirm 92 | SENP7 conf 100 | Casp3 SENP sel 85 | SENP luc ctr inactive
Cc1ccc(NC(=O)C(=O)c2ccc(C)cc2)cc1	SENP6 block 65, SENP7 inh 62, SENP8 block-2 54 | SENP8 confirm 59 | SENP6 confirm 59 | SENP7 conf 87 | Casp3 SENP sel 60 | SENP luc ctr inactive
CCN1CCN(C(=O)CN(c2cc(OC)ccc2OC)S(C)(=O)=O)CC1	none
CCC(=O)N(c1nnc(SCC(=O)Nc2ccc(N3CCOCC3)cc2)s1)C1CC1	none (no result: HSP90 inh)
O=C(Nc1nccs1)c1ccc2ccccc2n1	SENP6 block 69, SENP7 inh 70, SENP8 block-2 53 | SENP8 confirm 64 | SENP6 confirm 64 | SENP7 conf 90 | Casp3 SENP sel 80 | SENP luc ctr 63
CCCC(=O)Nc1nc2ccc(NC(=O)c3ccccc3F)cc2s1	none
O=C(O)Cc1ccc2ocnc2c1	none
CC(=O)c1c(C)[nH]c(C(=O)Nc2nc(-c3ccc(Cl)cc3)cs2)c1C	none
CCOC(=O)c1sc(NC(=O)c2ccc(S(=O)(=O)N(C)C)cc2)nc1C	none
O=C(/C=C/c1ccco1)NC(=S)Nc1cccc(-c2nc3ccccc3s2)c1	SENP6 block 63.3 | SENP8 confirm inactive | SENP6 confirm inactive | SENP7 conf inactive | Casp3 SENP sel inactive | SENP luc ctr inactive
O=[N+]([O-])c1ccc(N=Nc2ccc(O)cc2O)cc1	SENP6 block 97, SENP7 inh 98, SENP8 block-2 96 | SENP8 confirm 100 | SENP6 confirm 101 | SENP7 conf 104 | Casp3 SENP sel 99 | SENP luc ctr 99
CCOC(=O)c1ccc(S(=O)(=O)NNC(=O)Cc2csc(C)n2)cc1	none (no result: HSP90 inh)
O=C(O)c1cccc(NC(=O)c2cccc(NC(=O)C3CCCO3)c2)c1 (stereo not drawn)	SENP6 block 63, SENP8 block-2 55 | SENP8 confirm 74 | SENP6 confirm 72 | SENP7 conf 90 | Casp3 SENP sel 69 | SENP luc ctr 54
Cc1ccnc(NC(=O)c2ccc3c(c2)S(=O)(=O)c2ccccc2C3=O)c1	SENP6 block 87, SENP7 inh 92, SENP8 block-2 84 | SENP8 confirm inactive | SENP6 confirm inactive | SENP7 conf 97 | Casp3 SENP sel 64 | SENP luc ctr inactive
COCc1[nH][nH]c(=O)c1C=Nc1ccccc1	none
C=CCOC(=O)COc1ccc2c3c(c(=O)oc2c1)CCCC3	none (no result: HSP90 inh, SENP6 block, SENP7 inh, SENP8 block-2)
COc1ccc(-c2cc(O)cc(O)c2)cc1	SENP6 block 70, SENP7 inh 60 | SENP8 confirm inactive | SENP6 confirm inactive | SENP7 conf 60 | Casp3 SENP sel inactive | SENP luc ctr inactive
O=C(Nc1nccs1)c1cc(Cl)nc2ccccc12	none
CC(=O)O[C@H]1[C@H](O)[C@H](Oc2c(O)c(C)c3c4c2[C@@H](C)CC[C@@H]4[C@@H](C)C[C@H]3C=C(C)C)O[C@@H](C)[C@H]1O	none (no result: HSP90 inh)
Cc1ccc2ccc(C3C(=O)c4ccccc4C3=O)nc2c1	SENP6 block 53.3, SENP8 block-2 52.3 | SENP8 confirm inactive | SENP6 confirm inactive | SENP7 conf inactive | Casp3 SENP sel 58.1 | SENP luc ctr inactive
O=C(Nc1ccccn1)c1ccc(Cl)s1	SENP6 block 60, SENP7 inh 66 | SENP8 confirm inactive | SENP6 confirm inactive | SENP7 conf 78 | Casp3 SENP sel 74 | SENP luc ctr 56
O=C(Nc1ccc2oc(-c3ccccc3)nc2c1)C1CCCO1 (stereo not drawn)	none
COc1ccc2nc3cccc(OC)c3nc2c1	SENP6 block 73 | SENP8 confirm inactive | SENP6 confirm inactive | SENP7 conf inactive | Casp3 SENP sel 51 | SENP luc ctr inactive
